# Records with an inconclusive call do not appear. The source made the active and inactive calls.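 How the source made its calls: active means inhibition of at least 30% at any tested concentration; inactive means the rest, inconclusive results apart.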
# Target: M18 aspartyl aminopeptidase (Plasmodium falciparum 3D7)
# Assay: inhibition of malaria M18 aspartyl aminopeptidase – biochemical, QFRET fluorogenic substrate, set 2, counter-screen for PfM17LAP inhibitor project, dose response (AID 602218)
# Settings: recombinant PfM18AAP, H-Glu-NHMec fluorogenic cleavage
# How it was run: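 Technique – released NHMec fluorescence, excitation 370 nm, emission 460 nm · System – purified recombinant Plasmodium falciparum M18 aspartyl aminopeptidase (rPFM18AAP) · Evaluation – percent inhibition versus controls, IC50 by four-parameter logistic fit · Replication – triplicate · Times – 90 min reaction, room temperature · Medium – Tris-HCl buffer pH 7.5 with 2 mM CoCl2, 2% DMSO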
row,Compound,IC50 [µM]
1,CCCCOc1ccc(CC(=O)NO)cc1,10
2,CCCCOc1ccc(CC(=O)N(C)O)cc1,40.2
3,CCOc1ccc(CC(=O)NO)cc1,34.1
4,CCCCCCCCCC(=O)NO,18
5,CC(C)(C(=O)NO)c1ccccc1,54.6
6,CCCCOc1ccc(CCC(=O)NO)cc1,18.5
7,O=C(Cc1ccc2c(c1)CCCC2)NO,8.93
8,CN(O)C(=O)Cc1ccc(OCc2ccccc2)cc1,29.2
9,CC(C)COc1ccc(CC(=O)NO)cc1,11.4
10,CCCCOc1ccc(C(=O)NO)cc1,12.7
11,O=C(NO)c1cccc2ccccc12,10.1
12,Cc1ccc(CC(=O)NO)cc1,33.6
13,CCCCOc1ccc(CNc2c(N(C)O)c(=O)c2=O)cc1,65.4
14,COc1ccc(CCCC(=O)NO)cc1,14.6
15,O=C(Cc1ccc(Oc2ccccc2)cc1)NO,7.13
16,COc1ccc(CC(=O)NO)cc1,16.4
17,CCCCc1ccc(CC(=O)NO)cc1,13.7
18,O=C(Cc1ccc(OCc2ccccc2)cc1)NO,9.64

# Same assay, conditions: recombinant PfM18AAP, H-Glu-NHMec fluorogenic cleavage; at 25 µM (top of the series)
row,Compound,inhibition
1,CCCCOc1ccc(CNc2c(N(O)Cc3ccccc3)c(=O)c2=O)cc1,inactive

# Same assay, conditions: recombinant PfM18AAP, H-Glu-NHMec fluorogenic cleavage; at 100 µM (top of the series)
row,Compound,inhibition
1,CCCOc1ccc(CC(=O)OC)cc1,inactive
2,COC(=O)Cc1ccc(OCCN(C)C)cc1,inactive
3,CCCCOc1ccc(CC(=O)O)cc1,inactive

# — PubChem BioAssay AID602218 (Southern Research Specialized Biocontainment Screening …, 2012)
